ChEMBL document CHEMBL3774303, “Discovery of novel pyrrolo[2,3-b]pyridine derivatives bearing 1,2,3-triazole moiety as c-Met kinase inhibitors” (Bioorg Med Chem Lett, 2016)

Tests used:
MCF7 = test: Cytotoxicity against human MCF7 cells assessed as reduction in cell growth after 72 hrs by MTT assay; type: functional, cell-based; conditions: MCF7, 72 h
Summary of the method: (§1)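 Cells grown in MEM with 10% FBS were seeded at about 4 × 10³ cells/well and held 24 h at 37 °C in 5% CO₂. Compounds were then added and cells cultured 72 h. IC50 is the average of triplicate determinations.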

[1] = Cytotoxicity against human PC3 cells assessed as reduction in cell growth after 72 hrs by MTT assay; type: functional, cell-based; conditions: PC-3, 72 h; summary of the method: as §1
A549 = test: Cytotoxicity against human A549 cells assessed as reduction in cell growth after 72 hrs by MTT assay; conditions: A549, 72 h
HT-29 = test: Cytotoxicity against human HT-29 cells assessed as reduction in cell growth after 72 hrs by MTT assay; conditions: HT-29, 72 h
[2] = target: T1, Receptor-type tyrosine-protein kinase FLT3 (Homo sapiens, UniProt P36888); test: Inhibition of FLT3 (unknown origin) using poly (Glu, Tyr) 4:1 as substrate after 30 mins by HTRF assay
T1 sequence (P36888 whole entry): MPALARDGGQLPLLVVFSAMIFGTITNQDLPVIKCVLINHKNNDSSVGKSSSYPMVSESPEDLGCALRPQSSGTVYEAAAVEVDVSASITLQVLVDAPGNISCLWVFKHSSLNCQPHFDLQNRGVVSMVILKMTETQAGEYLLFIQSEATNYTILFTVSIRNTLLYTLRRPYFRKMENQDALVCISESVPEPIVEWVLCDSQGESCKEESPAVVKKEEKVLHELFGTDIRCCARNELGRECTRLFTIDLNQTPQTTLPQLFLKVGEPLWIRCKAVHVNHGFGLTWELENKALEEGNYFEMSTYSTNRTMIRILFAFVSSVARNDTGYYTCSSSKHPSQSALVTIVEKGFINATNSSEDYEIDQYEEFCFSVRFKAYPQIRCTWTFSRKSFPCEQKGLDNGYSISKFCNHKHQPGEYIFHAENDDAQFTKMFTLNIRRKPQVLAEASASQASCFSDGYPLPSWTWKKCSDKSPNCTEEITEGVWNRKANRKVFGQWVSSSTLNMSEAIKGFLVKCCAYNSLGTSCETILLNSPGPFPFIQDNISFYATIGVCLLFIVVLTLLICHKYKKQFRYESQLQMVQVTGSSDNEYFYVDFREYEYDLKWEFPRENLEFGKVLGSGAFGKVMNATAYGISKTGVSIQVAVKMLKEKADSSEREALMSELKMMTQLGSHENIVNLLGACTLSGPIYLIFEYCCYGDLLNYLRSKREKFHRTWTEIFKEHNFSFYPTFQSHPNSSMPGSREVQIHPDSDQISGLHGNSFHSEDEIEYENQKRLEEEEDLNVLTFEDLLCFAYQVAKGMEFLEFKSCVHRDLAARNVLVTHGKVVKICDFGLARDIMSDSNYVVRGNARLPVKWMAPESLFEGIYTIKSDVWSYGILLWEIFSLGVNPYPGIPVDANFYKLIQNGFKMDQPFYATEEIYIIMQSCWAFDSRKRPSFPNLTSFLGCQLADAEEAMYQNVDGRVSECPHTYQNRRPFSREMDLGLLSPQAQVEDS
Summary of the method: (§2)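 HTRF tyrosine-kinase assay with purified enzyme on preloaded poly(Glu,Tyr) 4:1 substrate (20 μg/mL). ATP was added from a 10 mM solution in HEPES buffer (50 mM, pH 7.0, with Mg²⁺, Mn²⁺, DTT, 0.1% NaN₃), and compounds in 1% DMSO.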

[3] = target: Hepatocyte growth factor receptor (Homo sapiens, UniProt P08581); test: Inhibition of cMet (unknown origin) using poly (Glu, Tyr) 4:1 as substrate after 30 mins by HTRF assay
Hepatocyte growth factor receptor, sequence (P08581 whole entry): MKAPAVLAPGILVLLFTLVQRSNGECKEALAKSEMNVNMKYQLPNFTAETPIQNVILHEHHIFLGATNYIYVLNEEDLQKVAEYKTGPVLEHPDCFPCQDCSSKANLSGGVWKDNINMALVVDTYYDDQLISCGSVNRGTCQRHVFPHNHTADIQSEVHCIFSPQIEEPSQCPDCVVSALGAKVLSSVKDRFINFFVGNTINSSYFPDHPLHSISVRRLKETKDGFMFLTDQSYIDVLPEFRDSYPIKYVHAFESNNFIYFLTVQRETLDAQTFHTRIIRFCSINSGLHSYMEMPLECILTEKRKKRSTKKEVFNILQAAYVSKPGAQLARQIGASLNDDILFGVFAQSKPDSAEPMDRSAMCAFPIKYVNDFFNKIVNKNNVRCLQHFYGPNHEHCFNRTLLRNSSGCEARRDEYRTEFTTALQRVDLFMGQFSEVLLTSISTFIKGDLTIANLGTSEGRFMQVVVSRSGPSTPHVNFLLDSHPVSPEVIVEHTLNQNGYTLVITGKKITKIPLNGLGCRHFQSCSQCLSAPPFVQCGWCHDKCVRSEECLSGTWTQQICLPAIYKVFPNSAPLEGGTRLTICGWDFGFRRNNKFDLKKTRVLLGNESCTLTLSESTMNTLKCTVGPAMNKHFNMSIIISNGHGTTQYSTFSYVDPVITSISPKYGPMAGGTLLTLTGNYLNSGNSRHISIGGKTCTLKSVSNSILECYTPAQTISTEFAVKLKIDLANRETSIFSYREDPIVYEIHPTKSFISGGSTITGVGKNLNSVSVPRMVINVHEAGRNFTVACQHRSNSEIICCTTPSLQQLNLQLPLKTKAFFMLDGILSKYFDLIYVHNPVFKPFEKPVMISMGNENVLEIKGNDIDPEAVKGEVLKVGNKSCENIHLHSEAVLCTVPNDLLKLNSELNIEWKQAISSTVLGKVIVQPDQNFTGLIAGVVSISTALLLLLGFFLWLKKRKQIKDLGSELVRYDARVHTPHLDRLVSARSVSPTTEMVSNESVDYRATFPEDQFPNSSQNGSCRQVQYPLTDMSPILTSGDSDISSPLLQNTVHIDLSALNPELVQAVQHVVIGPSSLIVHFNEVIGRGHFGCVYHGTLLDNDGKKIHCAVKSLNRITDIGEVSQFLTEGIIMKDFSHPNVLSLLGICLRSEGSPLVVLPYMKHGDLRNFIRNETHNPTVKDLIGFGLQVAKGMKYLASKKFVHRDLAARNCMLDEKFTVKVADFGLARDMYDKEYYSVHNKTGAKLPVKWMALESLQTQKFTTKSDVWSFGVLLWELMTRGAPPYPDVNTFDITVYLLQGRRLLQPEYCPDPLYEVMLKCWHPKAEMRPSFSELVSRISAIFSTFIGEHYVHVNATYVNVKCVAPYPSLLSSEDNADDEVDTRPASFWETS

[4] = target: Platelet-derived growth factor receptor beta (Homo sapiens, UniProt P09619); test: Inhibition of PDGFRbeta (unknown origin) using poly (Glu, Tyr) 4:1 as substrate after 30 mins by HTRF assay; summary of the method: as §2
Platelet-derived growth factor receptor beta, sequence (P09619 whole entry): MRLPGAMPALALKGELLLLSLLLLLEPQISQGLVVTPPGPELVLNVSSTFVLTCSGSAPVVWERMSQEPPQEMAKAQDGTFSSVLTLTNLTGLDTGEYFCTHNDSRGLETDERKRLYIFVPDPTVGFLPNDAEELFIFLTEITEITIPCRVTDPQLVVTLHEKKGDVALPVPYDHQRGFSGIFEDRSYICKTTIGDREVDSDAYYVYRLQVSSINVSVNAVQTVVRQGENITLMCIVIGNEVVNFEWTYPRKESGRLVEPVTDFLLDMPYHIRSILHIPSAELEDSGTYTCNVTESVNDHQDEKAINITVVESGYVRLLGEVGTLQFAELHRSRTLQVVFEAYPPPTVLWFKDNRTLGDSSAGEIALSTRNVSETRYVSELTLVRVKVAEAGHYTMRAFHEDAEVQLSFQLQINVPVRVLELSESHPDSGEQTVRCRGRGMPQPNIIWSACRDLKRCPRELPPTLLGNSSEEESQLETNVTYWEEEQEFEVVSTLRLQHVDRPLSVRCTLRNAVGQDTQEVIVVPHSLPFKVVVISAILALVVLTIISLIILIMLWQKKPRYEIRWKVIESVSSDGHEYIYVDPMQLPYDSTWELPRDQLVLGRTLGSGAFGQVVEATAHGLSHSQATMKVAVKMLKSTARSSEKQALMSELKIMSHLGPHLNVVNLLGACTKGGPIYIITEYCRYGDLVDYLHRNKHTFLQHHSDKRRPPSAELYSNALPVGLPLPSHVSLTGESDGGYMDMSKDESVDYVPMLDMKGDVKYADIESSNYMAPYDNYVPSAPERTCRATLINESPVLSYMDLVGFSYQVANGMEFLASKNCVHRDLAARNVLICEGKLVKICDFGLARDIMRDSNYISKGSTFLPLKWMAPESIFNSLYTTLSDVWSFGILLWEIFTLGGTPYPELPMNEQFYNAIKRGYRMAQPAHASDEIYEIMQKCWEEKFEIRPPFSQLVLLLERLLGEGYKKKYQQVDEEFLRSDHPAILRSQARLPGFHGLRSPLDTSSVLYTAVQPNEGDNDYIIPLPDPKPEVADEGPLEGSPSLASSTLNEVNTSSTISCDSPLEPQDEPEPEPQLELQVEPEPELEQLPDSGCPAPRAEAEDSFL

[5] = target: Vascular endothelial growth factor receptor 2 (Homo sapiens, UniProt P35968); test: Inhibition of KDR (unknown origin) using poly (Glu, Tyr) 4:1 as substrate after 30 mins by HTRF assay; summary of the method: as §2
Vascular endothelial growth factor receptor 2, sequence (P35968 whole entry): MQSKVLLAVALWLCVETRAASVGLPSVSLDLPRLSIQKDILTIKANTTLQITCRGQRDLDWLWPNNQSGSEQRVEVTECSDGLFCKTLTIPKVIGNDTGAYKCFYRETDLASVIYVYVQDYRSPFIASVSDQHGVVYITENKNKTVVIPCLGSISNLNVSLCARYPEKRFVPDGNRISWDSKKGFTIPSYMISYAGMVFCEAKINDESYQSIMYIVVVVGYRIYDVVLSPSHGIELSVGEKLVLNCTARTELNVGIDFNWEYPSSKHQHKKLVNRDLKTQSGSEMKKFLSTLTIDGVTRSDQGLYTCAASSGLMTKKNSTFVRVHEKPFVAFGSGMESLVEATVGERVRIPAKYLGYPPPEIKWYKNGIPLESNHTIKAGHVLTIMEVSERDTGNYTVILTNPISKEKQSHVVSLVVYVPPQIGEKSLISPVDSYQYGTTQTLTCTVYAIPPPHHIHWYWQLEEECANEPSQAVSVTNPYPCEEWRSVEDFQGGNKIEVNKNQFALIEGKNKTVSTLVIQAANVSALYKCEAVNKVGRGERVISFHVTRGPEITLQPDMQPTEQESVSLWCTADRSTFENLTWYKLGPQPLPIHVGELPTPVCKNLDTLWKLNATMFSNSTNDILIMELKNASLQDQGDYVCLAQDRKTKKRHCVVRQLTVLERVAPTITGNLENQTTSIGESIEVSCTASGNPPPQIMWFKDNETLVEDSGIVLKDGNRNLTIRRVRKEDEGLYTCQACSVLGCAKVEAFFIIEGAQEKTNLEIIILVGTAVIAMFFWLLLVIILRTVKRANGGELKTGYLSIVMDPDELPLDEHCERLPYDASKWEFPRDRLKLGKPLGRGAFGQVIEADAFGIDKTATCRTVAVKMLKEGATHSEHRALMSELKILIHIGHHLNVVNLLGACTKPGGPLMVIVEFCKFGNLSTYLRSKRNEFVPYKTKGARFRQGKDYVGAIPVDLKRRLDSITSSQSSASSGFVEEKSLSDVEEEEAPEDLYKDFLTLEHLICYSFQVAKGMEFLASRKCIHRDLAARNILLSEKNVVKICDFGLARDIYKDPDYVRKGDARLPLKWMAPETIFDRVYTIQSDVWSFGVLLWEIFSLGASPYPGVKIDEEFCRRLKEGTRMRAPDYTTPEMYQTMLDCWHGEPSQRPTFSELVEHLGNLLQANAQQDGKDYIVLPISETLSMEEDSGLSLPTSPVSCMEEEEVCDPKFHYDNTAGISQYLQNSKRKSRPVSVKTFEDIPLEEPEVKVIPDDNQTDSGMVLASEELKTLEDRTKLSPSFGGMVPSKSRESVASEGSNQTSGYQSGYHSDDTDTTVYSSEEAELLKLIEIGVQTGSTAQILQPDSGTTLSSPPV

[6] = target: Mast/stem cell growth factor receptor Kit (Homo sapiens, UniProt P10721); test: Inhibition of cKit (unknown origin) using poly (Glu, Tyr) 4:1 as substrate after 30 mins by HTRF assay; summary of the method: as §2
Mast/stem cell growth factor receptor Kit, sequence (P10721 whole entry): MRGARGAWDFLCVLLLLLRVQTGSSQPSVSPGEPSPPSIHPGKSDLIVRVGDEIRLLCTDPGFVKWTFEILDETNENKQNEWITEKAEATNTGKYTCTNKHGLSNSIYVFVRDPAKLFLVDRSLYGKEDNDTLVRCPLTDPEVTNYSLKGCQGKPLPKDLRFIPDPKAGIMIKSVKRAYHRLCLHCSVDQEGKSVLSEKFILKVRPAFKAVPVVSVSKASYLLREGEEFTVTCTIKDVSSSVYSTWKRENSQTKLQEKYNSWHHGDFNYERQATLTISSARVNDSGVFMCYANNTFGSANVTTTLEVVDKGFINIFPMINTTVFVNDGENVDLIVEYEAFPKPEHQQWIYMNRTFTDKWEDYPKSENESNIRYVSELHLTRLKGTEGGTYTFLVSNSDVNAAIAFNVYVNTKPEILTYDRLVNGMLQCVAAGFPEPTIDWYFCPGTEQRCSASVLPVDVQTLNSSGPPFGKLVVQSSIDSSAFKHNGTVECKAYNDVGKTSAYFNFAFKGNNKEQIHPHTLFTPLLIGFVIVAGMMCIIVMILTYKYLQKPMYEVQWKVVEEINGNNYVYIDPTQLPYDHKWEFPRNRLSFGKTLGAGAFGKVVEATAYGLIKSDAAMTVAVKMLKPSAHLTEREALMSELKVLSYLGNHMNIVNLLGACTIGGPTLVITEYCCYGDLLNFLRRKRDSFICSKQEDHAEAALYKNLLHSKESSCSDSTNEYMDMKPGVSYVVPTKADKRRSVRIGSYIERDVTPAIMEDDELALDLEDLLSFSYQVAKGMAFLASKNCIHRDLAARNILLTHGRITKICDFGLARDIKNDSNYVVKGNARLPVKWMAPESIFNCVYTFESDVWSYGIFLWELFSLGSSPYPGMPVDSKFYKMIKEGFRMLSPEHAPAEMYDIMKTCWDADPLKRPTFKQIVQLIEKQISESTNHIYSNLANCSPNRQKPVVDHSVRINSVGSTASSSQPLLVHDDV

SMILES | IC50 (MCF7) [nM] | IC50 [1] [nM] | IC50 (A549) [nM] | IC50 (HT-29) [nM] | IC50 [2] [nM] | IC50 [3] [nM] | IC50 [4] [nM] | IC50 [5] [nM] | IC50 [6] [nM]
COc1ccc(-n2nnc(C(=O)Nc3ccc(Oc4ccnc5[nH]ccc45)c(F)c3)c2C(F)(F)F)cc1 | 510 | 1850 | 360 | 290 | – | – | – | – | –
O=C(Nc1ccc(Oc2ccnc3[nH]ccc23)cc1)c1nnn(-c2ccccc2)c1C(F)(F)F | 260 | 3570 | 290 | 190 | – | – | – | – | –
O=C(Nc1ccc(Oc2ccnc3[nH]ccc23)c(F)c1)c1nnn(-c2ccc(Cl)c(C(F)(F)F)c2)c1C(F)(F)F | – | – | 1290 | 1050 | – | – | – | – | –
Cc1c(C(=O)Nc2ccc(Oc3ccnc4[nH]ccc34)c(F)c2)nnn1-c1ccc(Cl)c(C(F)(F)F)c1 | – | – | 2370 | 1120 | – | – | – | – | –
O=C(Nc1ccc(Oc2ccnc3[nH]ccc23)c(F)c1)c1nnn(-c2ccc(F)c(F)c2)c1C(F)(F)F | 590 | 2480 | 350 | 320 | – | – | – | – | –
Cc1c(C(=O)Nc2ccc(Oc3ccnc4[nH]ccc34)c(F)c2)nnn1-c1ccccc1 | 350 | 2340 | 360 | 290 | – | – | – | – | –
Cc1c(C(=O)Nc2ccc(Oc3ccnc4[nH]ccc34)c(F)c2)nnn1-c1ccc(F)cc1 | 170 | 4350 | 150 | 120 | – | – | – | – | –
Cc1c(C(=O)Nc2ccc(Oc3ccnc4[nH]ccc34)cc2)nnn1-c1ccc(F)cc1 | 390 | 3450 | 220 | 180 | – | – | – | – | –
O=C(Nc1ccc(Oc2ccnc3[nH]ccc23)c(F)c1)c1nnn(-c2ccccc2F)c1C(F)(F)F | 280 | 2130 | 190 | 73 | – | – | – | – | –
O=C(Nc1ccc(Oc2ccnc3[nH]ccc23)c(F)c1)c1nnn(-c2ccc(F)cc2)c1C(F)(F)F | 110 | 1520 | 82 | 29 | 2.06 | 1.68 | 4.57 | 86.2 | 325
Cc1c(C(=O)Nc2ccc(Oc3ccnc4[nH]ccc34)c(F)c2)nnn1-c1ccc(F)c(Cl)c1 | – | – | 730 | 1060 | – | – | – | – | –
COc1ccc(-n2nnc(C(=O)Nc3ccc(Oc4ccnc5[nH]ccc45)c(F)c3)c2C)cc1 | – | – | 710 | 590 | – | – | – | – | –
Cc1c(C(=O)Nc2ccc(Oc3ccnc4[nH]ccc34)cc2)nnn1-c1ccc(F)c(Cl)c1 | 6310 | 12600 | 980 | 2180 | – | – | – | – | –
O=C(Nc1ccc(Oc2ccnc3[nH]ccc23)cc1)c1nnn(-c2ccccc2F)c1C(F)(F)F | 290 | 3690 | 210 | 120 | – | – | – | – | –
O=C(Nc1ccc(Oc2ccnc3[nH]ccc23)c(F)c1)c1nnn(-c2ccc(F)c(Cl)c2)c1C(F)(F)F | – | – | 820 | 630 | – | – | – | – | –
Cc1c(C(=O)Nc2ccc(Oc3ccnc4[nH]ccc34)cc2)nnn1-c1ccc(Cl)c(C(F)(F)F)c1 | 8410 | 10900 | 2830 | 3290 | – | – | – | – | –
Cc1c(C(=O)Nc2ccc(Oc3ccnc4[nH]ccc34)cc2)nnn1-c1ccc(F)c(F)c1 | – | – | 2260 | 1070 | – | – | – | – | –
O=C(Nc1ccc(Oc2ccnc3[nH]ccc23)cc1)c1nnn(-c2ccc(F)c(Cl)c2)c1C(F)(F)F | – | – | 1120 | 1020 | – | – | – | – | –
O=C(Nc1ccc(Oc2ccnc3[nH]ccc23)c(F)c1)c1nnn(-c2ccccc2)c1C(F)(F)F | 1150 | 2320 | 220 | 91 | – | – | – | – | –
Cc1c(C(=O)Nc2ccc(Oc3ccnc4[nH]ccc34)cc2)nnn1-c1ccccc1 | 320 | 7260 | 420 | 350 | – | – | – | – | –
COc1ccc(-n2nnc(C(=O)Nc3ccc(Oc4ccnc5[nH]ccc45)cc3)c2C)cc1 | – | – | 2420 | 1160 | – | – | – | – | –
O=C(Nc1ccc(Oc2ccnc3[nH]ccc23)cc1)c1nnn(-c2ccc(F)cc2)c1C(F)(F)F | 210 | 2830 | 180 | 93 | – | – | – | – | –
COc1ccc(-n2nnc(C(=O)Nc3ccc(Oc4ccnc5[nH]ccc45)cc3)c2C(F)(F)F)cc1 | 580 | 4850 | 460 | 290 | – | – | – | – | –
O=C(Nc1ccc(Oc2ccnc3[nH]ccc23)cc1)c1nnn(-c2ccc(Cl)c(C(F)(F)F)c2)c1C(F)(F)F | – | – | 2340 | 1530 | – | – | – | – | –
Cc1c(C(=O)Nc2ccc(Oc3ccnc4[nH]ccc34)c(F)c2)nnn1-c1ccc(F)c(F)c1 | 820 | 6540 | 570 | 610 | – | – | – | – | –
Cc1c(C(=O)Nc2ccc(Oc3ccnc4[nH]ccc34)c(F)c2)nnn1-c1ccccc1F | 420 | 3240 | 390 | 180 | – | – | – | – | –
Cc1c(C(=O)Nc2ccc(Oc3ccnc4[nH]ccc34)cc2)nnn1-c1ccccc1F | 280 | 3450 | 320 | 360 | – | – | – | – | –
O=C(Nc1ccc(Oc2ccnc3[nH]ccc23)cc1)c1nnn(-c2ccc(F)c(F)c2)c1C(F)(F)F | 690 | 7310 | 790 | 520 | – | – | – | – | –
